Article PMC11302324 (RSC Advances, 2024)
Blank lines part the entries; values can stand above or below the compound they belong to.

Assays:
[1] = tested on: hepatocellular carcinoma (HepG-2); assay: In vitro cytotoxicity, MTT assay; assay type: cell-based; conditions: Homo sapiens, HepG2, read-out: In vitro cytotoxicity IC50 HePG2
How it was run: (§1)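 Cells seeded at 1×10^5 cells per ml and grown 24 h at 37 °C to a monolayer, then washed twice. Two-fold dilutions of test compound in RPMI with 2% serum; medium-only control wells; doxorubicin positive control. Morphology checked, then MTT stock (5 mg ml⁻¹ in PBS) added and incubated 1-5 h (37 °C, 5% CO₂). Formazan dissolved in DMSO; OD 560 nm minus 620 nm; mean of three determinations; one-way ANOVA.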

[2] = tested on: prostate carcinoma (PC-3); assay: In vitro cytotoxicity, MTT assay; assay type: cell-based; conditions: Homo sapiens, read-out: In vitro cytotoxicity IC50 PC-3
How it was run: as §1

[3] = tested on: colorectal carcinoma (HCT-116); assay: In vitro cytotoxicity, MTT assay; assay type: cell-based; conditions: Homo sapiens, HCT-116, read-out: In vitro cytotoxicity IC50 HCT-116
How it was run: as §1

[4] = biological target: CK2 kinase (Homo sapiens, UniProt P68400); assay: CK2 kinase enzyme inhibitory assay; assay type: biochemical
Sequence of CK2 kinase (P68400 whole entry): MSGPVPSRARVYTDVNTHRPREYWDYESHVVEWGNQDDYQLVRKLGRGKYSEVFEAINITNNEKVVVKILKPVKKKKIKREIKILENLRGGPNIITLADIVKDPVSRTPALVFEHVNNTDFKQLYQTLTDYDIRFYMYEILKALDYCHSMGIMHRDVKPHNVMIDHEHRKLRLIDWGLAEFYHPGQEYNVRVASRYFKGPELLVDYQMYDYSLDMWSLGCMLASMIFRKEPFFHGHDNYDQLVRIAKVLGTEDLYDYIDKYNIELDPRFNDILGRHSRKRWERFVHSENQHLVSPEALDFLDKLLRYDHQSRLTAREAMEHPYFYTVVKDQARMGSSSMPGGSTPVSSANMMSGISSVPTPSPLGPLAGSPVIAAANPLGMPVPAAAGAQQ

[5] = tested on: HepG-2, PC-3, and HCT-116 cell lines; assay: In vitro cytotoxicity, MTT assay, stated for the three cell lines together; assay type: cell-based, human
How it was run: as §1

IC50 [4]: 0.117 ± 0.005 µM
SMILES: COC(=O)[C@H](CC(C)C)NC(=O)COc1ccc2c(C)cc(=O)oc2c1 [Compound 5b, (S)-Methyl-4-methyl-2-{2-[(4-methyl-2-oxo-2H-chromen-7-yl)oxy]acetamido}pentanoate]
IC50 [1]: 42.16 ± 0.3 µM
IC50 [2]: 59.7 ± 4.2 µM
IC50 [3]: 35.1 ± 2.8 µM

SMILES: COC(=O)[C@@H](NC(=O)COc1ccc2c(C)cc(=O)oc2c1)c1ccccc1 [Compound 5c, (S)-Methyl 2-{2-[(4-methyl-2-oxo-2H-chromen-7-yl)oxy]acetamido}-2-phenylacetate]
IC50 [1]: 154 ± 2.1 µM
IC50 [2]: 174 ± 1.8 µM
IC50 [3]: 124 ± 4.4 µM

SMILES: Cc1cc(=O)oc2cc(OCC(=O)NCC(=O)NN)ccc12 [Compound 6, N-(2-Hydrazinyl-2-oxoethyl)-2-[(4-methyl-2-oxo-2H-chromen-7-yl)oxy]acetamide]
IC50 [1]: 168 ± 4.4 µM
IC50 [2]: 168 ± 4.3 µM
IC50 [3]: 171 ± 4.2 µM

SMILES: COC(=O)CNC(=O)CNC(=O)COc1ccc2c(C)cc(=O)oc2c1 [Compound 7a, Methyl 2-{2-[2-[(4-methyl-2-oxo-2H-chromen-7-yl)oxy]acetamido]acetamido}acetate]
IC50 [1]: 174 ± 3.4 µM
IC50 [2]: 172.3 ± 1.4 µM
IC50 [3]: 137 ± 2.4 µM

IC50 [4]: 0.461 ± 0.02 µM
activity against CK2 kinase (in words) ([4]; compared with 5b): less active
SMILES: COC(=O)[C@@H](NC(=O)CNC(=O)COc1ccc2c(C)cc(=O)oc2c1)c1ccccc1 [Compound 7c, (S)-Methyl2-{2-{2-[(4-methyl-2-oxo-2H-chromen-7-yl)oxy]acetamido}acetamido}-2-phenylacetate]
IC50 [1]: 34.1 ± 4.2 µM
IC50 [2]: 16.1 ± 4.6 µM
IC50 [3]: 16 ± 4.1 µM

SMILES: COC(=O)[C@@H](CC(C)C)NC(=O)CNC(=O)CNC(=O)COc1ccc2c(C)cc(=O)oc2c1 [Compound 9b, (R)-Methyl4-methyl-2-{2-{2-{2-[(4-methyl-2-oxo-2H-chromen-7-yl)oxy]acetamido}acetamido}acetamido}pentanoate]
IC50 [1]: 298.8 ± 0.3 µM
IC50 [2]: 85.5 ± 0.4 µM
IC50 [3]: 169.1 ± 0.3 µM
cytotoxicity towards three cell lines (in words) [5]: relatively weak cytotoxicity

SMILES: COc1cccc2c1C(=O)c1c(O)c3c(c(O)c1C2=O)C[C@@](O)(C(=O)CO)C[C@@H]3O[C@H]1C[C@H](N)[C@H](O)[C@H](C)O1 [Doxorubicin, reference compound]
IC50 [1]: 108 ± 0.6 µM
IC50 [2]: 57.3 ± 0.6 µM
IC50 [3]: 61.01 ± 0.3 µM
